Assay results taken from ChEMBL document CHEMBL5724801, “EUbOPEN Chemogenomics Library - Multiplex” (2024).
Values joined by “and” are separate entries in the source; they are usually repeats but may differ in a detail not shown here. Identical values can stand only once.

Test system: Fibroblast
Assay: Multiplex assay against human fibroblast
Type: toxicity, cell-based
In short: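 Live cells carried four stains from seeding: Hoechst33342, BioTracker Green Microtubule Cytoskeleton Dye, MitoTracker Red and Annexin V Alexa Fluor 680. They were imaged on a CQ1 microscope at 37°C and 5% CO2 after compound addition. Using CellPathfinder machine-learning gating, cells were split into Hoechst high-intensity objects or normal cells, normal cells into healthy, pyknosed or fragmented nuclei, and pyknosed cells into mitotic or apoptotic; tubulin, mitochondrial-mass and membrane-permeability phenotypes are per cents of healthy-nucleus cells.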

[1] = 12 h, 1 µM, compound concentration 1 uM
[2] = 12 h, 10 µM, compound concentration 10 uM
[3] = 24 h, 1 µM, compound concentration 1 uM
[4] = 24 h, 10 µM, compound concentration 10 uM
[5] = 48 h, 1 µM, compound concentration 1 uM
[6] = 48 h, 10 µM, compound concentration 10 uM

CCCCC[C@H](O)/C=C/[C@H]1[C@H](O)CC(=O)[C@@H]1CCCCCCC(=O)O [ALPROSTADIL]
Population Apoptotic (%) [1]: 61% and 43%
Population Fragmented Nuclei (%) [1]: 16% and 23%
Population Healthy Nuclei (%) [1]: 71% and 57%
Population Hoechst High Intensity Objects (%) [1]: 0% and 4%
Population Membrane Permeable-Phenotype (%) [1]: 0% and 10%
Population Mitochondria Different-Phenotype (%) [1]: 1% and 2%
Population Mitotic Cells (%) [1]: 38% and 56%
Population Normal (%) [1]: 99% and 95%
Population Pyknosed Nuclei (%) [1]: 12% and 18%
Total Cell Count [1]: 150 and 169
Population Apoptotic (%) [2]: 36% and 34%
Population Healthy Nuclei (%) [2]: 75% and 43%
Population Membrane Permeable-Phenotype (%) [2]: 2% and 11%
Population Mitochondria Different-Phenotype (%) [2]: 4% and 1%
Population Mitotic Cells (%) [2]: 63% and 65%
Population Normal (%) [2]: 94% and 83%
Population Pyknosed Nuclei (%) [2]: 17% and 31%
Population Tubulin-Different-Phenotype (%) [2]: 26% and 45%
Total Cell Count [2]: 136 and 146
Population Apoptotic (%) [3]: 25% and 43%
Population Fragmented Nuclei (%) [3]: 15% and 22%
Population Healthy Nuclei (%) [3]: 73% and 53%
Population Hoechst High Intensity Objects (%) [3]: 0% and 2%
Population Membrane Permeable-Phenotype (%) [3]: 0% and 8%
Population Mitochondria Different-Phenotype (%) [3]: 1% and 8%
Population Mitotic Cells (%) [3]: 75% and 56%
Population Normal (%) [3]: 99% and 97%
Population Pyknosed Nuclei (%) [3]: 10% and 24%
Population Tubulin-Different-Phenotype (%) [3]: 15% and 40%
Total Cell Count [3]: 147 and 165
Population Apoptotic (%) [4]: 63% and 30%
Population Fragmented Nuclei (%) [4]: 14% and 27%
Population Healthy Nuclei (%) [4]: 69% and 45%
Population Membrane Permeable-Phenotype (%) [4]: 0% and 16%
Population Mitochondria Different-Phenotype (%) [4]: 2% and 3%
Population Mitotic Cells (%) [4]: 36% and 69%
Population Normal (%) [4]: 97% and 86%
Population Pyknosed Nuclei (%) [4]: 15% and 26%
Total Cell Count [4]: 147 and 157
Population Apoptotic (%) [5]: 32% and 55%
Population Fragmented Nuclei (%) [5]: 18% and 26%
Population Healthy Nuclei (%) [5]: 62% and 51%
Population Hoechst High Intensity Objects (%) [5]: 1% and 3%
Population Membrane Permeable-Phenotype (%) [5]: 1% and 6%
Population Mitochondria Different-Phenotype (%) [5]: 4% and 8%
Population Mitotic Cells (%) [5]: 67% and 44%
Population Normal (%) [5]: 98% and 96%
Population Pyknosed Nuclei (%) [5]: 18% and 21%
Population Tubulin-Different-Phenotype (%) [5]: 30% and 44%
Total Cell Count [5]: 152 and 162
Population Apoptotic (%) [6]: 62% and 48%
Population Fragmented Nuclei (%) [6]: 11% and 33%
Population Healthy Nuclei (%) [6]: 62% and 44%
Population Mitochondria Different-Phenotype (%) [6]: 7%
Population Mitotic Cells (%) [6]: 37% and 51%
Population Normal (%) [6]: 97% and 83%
Population Pyknosed Nuclei (%) [6]: 26% and 22%
Population Tubulin-Different-Phenotype (%) [6]: 34% and 60%
Total Cell Count [6]: 144

O=C(Nc1c[nH]nc1-c1nc2cc(CN3CCOCC3)ccc2[nH]1)NC1CC1 [AT-9283]
Population Apoptotic (%) [1]: 20% and 16.13%
Population Fragmented Nuclei (%) [1]: 9.94% and 5.09%
Population Healthy Nuclei (%) [1]: 62.43% and 80.56%
Population Hoechst High Intensity Objects (%) [1]: 0%
Population Membrane Permeable-Phenotype (%) [1]: 3.54% and 0.57%
Population Mitochondria Different-Phenotype (%) [1]: 14.16% and 13.22%
Population Mitotic Cells (%) [1]: 80% and 83.87%
Population Normal (%) [1]: 100%
Population Pyknosed Nuclei (%) [1]: 27.62% and 14.35%
Population Tubulin-Different-Phenotype (%) [1]: 24.78% and 24.71%
Total Cell Count [1]: 181 and 216
Population Apoptotic (%) [2]: 30% and 36.21%
Population Fragmented Nuclei (%) [2]: 25% and 12.87%
Population Healthy Nuclei (%) [2]: 54.59% and 65.81%
Population Hoechst High Intensity Objects (%) [2]: 0%
Population Membrane Permeable-Phenotype (%) [2]: 19.63% and 13.41%
Population Mitochondria Different-Phenotype (%) [2]: 14.02% and 18.44%
Population Mitotic Cells (%) [2]: 70% and 63.79%
Population Normal (%) [2]: 100%
Population Pyknosed Nuclei (%) [2]: 20.41% and 21.32%
Population Tubulin-Different-Phenotype (%) [2]: 36.45% and 41.34%
Total Cell Count [2]: 196 and 272
Population Apoptotic (%) [3]: 8.33% and 17.86%
Population Fragmented Nuclei (%) [3]: 12.64% and 5.88%
Population Healthy Nuclei (%) [3]: 67.58% and 68.78%
Population Hoechst High Intensity Objects (%) [3]: 0%
Population Membrane Permeable-Phenotype (%) [3]: 6.5% and 2.63%
Population Mitochondria Different-Phenotype (%) [3]: 13.01% and 9.87%
Population Mitotic Cells (%) [3]: 91.67% and 82.14%
Population Normal (%) [3]: 100%
Population Pyknosed Nuclei (%) [3]: 19.78% and 25.34%
Population Tubulin-Different-Phenotype (%) [3]: 28.46% and 22.37%
Total Cell Count [3]: 182 and 221
Population Apoptotic (%) [4]: 38.98% and 73.44%
Population Fragmented Nuclei (%) [4]: 21.08% and 15.35%
Population Healthy Nuclei (%) [4]: 43.37% and 56.58%
Population Hoechst High Intensity Objects (%) [4]: 0%
Population Membrane Permeable-Phenotype (%) [4]: 23.61% and 16.28%
Population Mitochondria Different-Phenotype (%) [4]: 16.67% and 18.6%
Population Mitotic Cells (%) [4]: 61.02% and 26.56%
Population Normal (%) [4]: 100%
Population Pyknosed Nuclei (%) [4]: 35.54% and 28.07%
Population Tubulin-Different-Phenotype (%) [4]: 38.89% and 57.36%
Total Cell Count [4]: 166 and 228
Population Apoptotic (%) [5]: 41.3% and 71.67%
Population Fragmented Nuclei (%) [5]: 16.56% and 16.58%
Population Healthy Nuclei (%) [5]: 54.14% and 51.34%
Population Hoechst High Intensity Objects (%) [5]: 0%
Population Membrane Permeable-Phenotype (%) [5]: 3.53% and 9.38%
Population Mitochondria Different-Phenotype (%) [5]: 11.76% and 7.29%
Population Mitotic Cells (%) [5]: 58.7% and 28.33%
Population Normal (%) [5]: 100%
Population Pyknosed Nuclei (%) [5]: 29.3% and 32.09%
Population Tubulin-Different-Phenotype (%) [5]: 23.53% and 35.42%
Total Cell Count [5]: 157 and 187
Population Apoptotic (%) [6]: 43.48% and 91.01%
Population Fragmented Nuclei (%) [6]: 26.71% and 24.14%
Population Healthy Nuclei (%) [6]: 44.72% and 32.02%
Population Hoechst High Intensity Objects (%) [6]: 0%
Population Membrane Permeable-Phenotype (%) [6]: 12.5% and 29.23%
Population Mitochondria Different-Phenotype (%) [6]: 18.06% and 23.08%
Population Normal (%) [6]: 100%
Population Pyknosed Nuclei (%) [6]: 28.57% and 43.84%
Population Tubulin-Different-Phenotype (%) [6]: 27.78% and 72.31%
Total Cell Count [6]: 161 and 203
